The text below walks through data of paper PMC6607903 (Clinical cancer research : an official journal of the …, 2015).

The format of data set [1] is in vivo.
Another data set relates to locally advanced HNSCC. Nature of the data set: Response evaluation. It is filed as in vivo, human. In a few lines:
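Test compound was infused IV over 1 h, Mon/Wed/Fri, for one week before radiation and then through weeks 1–7. Cisplatin 100 mg/m2 was given on days 2, 23 and 44 (adjustable to 40 mg/m2/week), never on the same day. IMRT delivered 70 Gy in 2 Gy daily fractions to gross disease and 56 Gy in 1.6 Gy fractions to the elective neck. Response was scored by RECIST 1.1 plus site-investigator overall assessment from imaging, PET/CT 12 weeks post-therapy, examination and histology.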

Data set [2] relates to HPV-negative head and neck cancer cell lines. The following applies: cited from earlier work.
A further data set deals with Akt. The following applies: compared with erlotinib or SAHA alone; cited from earlier work.
Data set [3] is described as follows: Plasma pharmacokinetics of CUDC-101 and metabolite in patients. The class given is in vivo, human. Particulars: for AUC(0-t) / Cmax / Tmax / Vd / clearance / half-life: human, iv.
The conditions of data set [4]: monotherapy; cited from earlier work.
The next data set deals with EGFR. As to the kind of experiment: IHC of phosphorylated EGFR in paired tumor biopsies. The class given is in vivo, human. Particulars: 2 pairs, 275 mg/m^2. In a few lines: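 Post-dose tumour biopsies were taken 60±30 min after the end of a 1-h IV infusion of test compound on day −5 or −3, and paired with pre-treatment archival tumour. Staining was done on 5-μm paraffin sections. Antigen retrieval used 10mM Tris, 1mM EDTA, 0.05% Tween 20, pH 9.0, at 95°C for 10 min then 90°C for 5 min. Primary antibody was anti-pEGFR Y1068.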

The term AUC(0-t) denotes the area under the concentration-time curve up to a stated or last time point. Broadly, the Cmax is the highest concentration seen after dosing. One may read the Tmax as the time from dosing to the highest level. One may read the Vd as the apparent volume that relates the amount in the body to the concentration in plasma or blood. By clearance is commonly meant the volume of plasma or blood freed of the substance per unit of time. The half-life is how long it takes for the measured level to halve. For the molecule `C#Cc1cccc(Nc2ncnc3cc(OC)c(OCCCCCCC(=O)NO)cc23)c1` [CUDC-101, 7-(4-(3-ethylnylphenylamino)-7-methoxyquinazolin-6-yloxy)-N-hydroxyheptanamide], the “Single adverse event (discontinuation) at dose level 1” value in data set [1] (human, in vivo, 1 week) is “grade 2 joint pain and myalgia”. Moreover, in data set [1] (human, in vivo, 8 weeks), the “Patients who experienced a serious adverse event (SAE)” value is given as 7. In data set [1] (in vivo), the “Patients who experienced at least one AE” value is “All patients” and the “Patients with an SAE considered related to any agent” value is “Five”. For the same molecule, in the data set with locally advanced HNSCC (11 patients, combination with cisplatin and radiation), the “Post-treatment clinical assessment: stable, patients (%)” value is given as 4 (37%). In the data set with locally advanced HNSCC (median of 1.47 (0.68 – 2.3) years of follow-up), this molecule displayed a Patients progression free of 90%. Moreover, the “Activity in HPV-negative head and neck cancer cell lines” value in data set [2] was “has activity”. Further, the “Phosphorylation of Akt” value in the data set with Akt was “reduced phosphorylation of Akt”. In addition, the “Dose dependent increase in exposure or peak concentration” value in data set [3] (225 vs 275 mg/m^2) was “no clear dose dependent increase”. In addition, in data set [3] (IV 3 times per week, days −7 to 43), the “Accumulation with this dosing regimen” value was “low probability of accumulation”. For the same molecule, in data set [3] (plasma, 225 mg/m2), the area under the curve AUC(0-t) came out at 9920 ng·h/mL, the Cmax was found to be 13100 ng/mL, the Tmax is 0.542 h and the Vd was 26.6 L. Moreover, in data set [3] (plasma, 225 mg/m2), the clearance was 938 mL/min and the half-life is 2.83 h. Moreover, in data set [3] (plasma, 225 mg/m^2), the area under the curve AUC(0-t) stood at 7110 ng·h/mL, the highest concentration (Cmax) came to 8890 ng/mL, the Tmax was found to be 1.25 h and the Vd was determined as 54.4 L. In data set [3] (plasma, 225 mg/m^2), the clearance is 895 mL/min and the half-life was 3.91 h. In addition, in data set [3] (plasma, 275 mg/m2), the AUC(0-t) came to 8000 ng·h/mL, the Cmax amounted to 7890 ng/mL, the Tmax was found to be 0.5 h and the distribution volume (Vd) was found to be 42.3 L. Also, in data set [3] (plasma, 275 mg/m2), the clearance is 1060 mL/min and the half-life is 2.88 h. In data set [3] (plasma, 275 mg/m^2), the AUC(0-t) is 7770 ng·h/mL, the maximum concentration (Cmax) was 7820 ng/mL, the Tmax turned out to be 0.742 h and the distribution volume (Vd) amounted to 76 L. Moreover, in data set [3] (plasma, 275 mg/m^2), the clearance is 1020 mL/min and the half-life was 6.41 h. Also, the “Peak concentrations and exposure between days −7 and 43” value in data set [3] (plasma, IV 3 times per week) is recorded as “similar”. Moreover, the “Exposure to the parent compound compared to its metabolite” value in data set [3] (plasma, all subjects) is “greater in all subjects”. The “MTD as a single agent” value in data set [4] was 275 mg/m^2. In the data set with EGFR, the “Phosphorylation of EGFR (Y1068 and Y1173) in tumor biopsies” value was “trend of EGFR inhibition”.

Take `N.N.[Cl][Pt][Cl]` [Cisplatin, reference compound]: in data set [1] (Dose Level 1, 225 mg/m^2 CUDC-101, agent Cisplatin/Radiation), the “SAE: Failure to thrive” value is recorded as 1 (25%).
